Experimental findings from ChEMBL document CHEMBL3808289, “Discovery of a Selective Series of Inhibitors of Plasmodium falciparum HDACs” (ACS Med Chem Lett, 2016) are described below.

In series [1] the test system is HDAC1. In words: Selectivity index, ratio of IC50 for HDAC1 in human HeLa cells to EC50 for Plasmodium falciparum 3D7 infected human erythrocytes. In kind it is toxicity, cell-based. To be noted: read-out: Ratio IC50/EC50.
The subject of series [2] is Plasmodium falciparum. The experiment in a line: Antimalarial activity against Plasmodium falciparum 3D7 infected human erythrocytes assessed as parasite growth inhibition after 72 hrs by spectrophotometry. Type of series: functional, organism-based. As to conditions: 3D7, 72 h. An outline of the steps:
(§1)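 Cell-based read-outs (parasite growth in erythrocytes; class I HDAC activity in HeLa) were run with multiple repetitions of each assay to limit variability.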

Series [3] addresses Histone deacetylase 1 (Homo sapiens, UniProt Q13547). In words: Inhibition of recombinant human His-tagged HDAC1 expressed in insect cells preincubated for 10 mins followed by addition of FLUOR DE LYS as fluorescent substrate measured after 1 hr by spectrophotometry.
Series [4] is described as follows: Inhibition of class 1 histone deacetylase in human HeLa cells using FLUOR DE LYS as fluorescent substrate after 4 hrs by spectrophotometry. Type of series: cell-based. An outline of the steps: as §1
In series [5] the test system is Plasmodium falciparum 3D7. The experiment in a line: Inhibition of recombinant Plasmodium falciparum 3D7 Flag-tagged HDAC1 Y301H mutant assessed as loss of enzyme activity. In a few lines: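 The Y301H mutant is a putative catalytic-site mutant of PfHDAC1. It was expressed as a Flag-fusion in insect or mammalian cells and purified on anti-Flag affinity gel. Deacetylase activity was measured in vitro with fluorogenic substrates, alongside wild-type PfHDAC1.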

Series [6] concerns Plasma. The experiment in a line: Drug uptake in NMRI mouse plasma at 10 mg/kg, po. To be noted: in vivo. In kind it is ADME, organism-based.
A short description of series [7]: Clearance in NMRI mouse plasma 2 mg/kg, iv by LC-MS/MS analysis. Type of series: ADME, organism-based.
Series [8] in a line: Clearance in NMRI mouse plasma. In kind it is ADME, organism-based.
Series [9] can be described thus: Oral bioavailability in NMRI mouse at 10 mg/kg. In kind it is ADME, organism-based. To be noted: in vivo.

Structures are written as SMILES. Active and inactive are the calls of the source. No cut-off for these calls is given here.

Sequence of Histone deacetylase 1 (Q13547 whole entry): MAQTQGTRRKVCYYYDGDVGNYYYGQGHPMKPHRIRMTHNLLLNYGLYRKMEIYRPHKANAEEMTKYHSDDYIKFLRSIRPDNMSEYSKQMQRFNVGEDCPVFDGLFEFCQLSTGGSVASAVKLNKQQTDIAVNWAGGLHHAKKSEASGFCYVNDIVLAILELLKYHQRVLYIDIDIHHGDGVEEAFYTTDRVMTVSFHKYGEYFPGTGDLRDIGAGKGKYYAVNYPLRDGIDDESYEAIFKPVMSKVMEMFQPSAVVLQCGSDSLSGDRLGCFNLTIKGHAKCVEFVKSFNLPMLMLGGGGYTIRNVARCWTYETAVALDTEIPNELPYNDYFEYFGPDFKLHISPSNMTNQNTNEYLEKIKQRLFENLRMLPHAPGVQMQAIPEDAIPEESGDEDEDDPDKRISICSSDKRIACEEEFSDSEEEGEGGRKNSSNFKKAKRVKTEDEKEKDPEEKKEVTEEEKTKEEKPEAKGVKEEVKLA

As usually defined, the EC50 is the midpoint of the concentration-response curve. What is called IC50 is the concentration that gives 50% inhibition. Regarding `CNC(=O)CCCCC[C@H](NC(=O)c1cncs1)c1ncc(-c2ccc(-n3cccn3)cc2)[nH]1`, the selectivity ratio in series [1] came to 23. Further, in series [2], the EC50 was determined as 900 nM. The IC50 in [3] came to 2490 nM; in series [4] it was 20500 nM.
For `CNC(=O)CCCCC[C@H](NC(=O)c1cncs1)c1ncc(-c2ccc3cccnc3c2)[nH]1` the same measures were over 6.6, 3810 nM, over 5000 nM and over 25000 nM.
Consider `CNC(=O)CCCCC[C@H](NC(=O)c1cncs1)c1ncc(-c2ccc3cc(C(F)(F)F)ncc3c2)[nH]1`, for which, in series [1], the selectivity ratio came out at 20. Further, the EC50 in series [2] was determined as 100 nM. Also, the IC50 is 290 nM in series [3] and 2040 nM in [4].
For the molecule `CCC(=O)CCCCC[C@H](NC(=O)C1CN(C)C1)c1ncc(-c2cc3ccccc3nc2OC)[nH]1`, in [5], the inhibition result was “inactive”.
Turning to `CNC(=O)CCCCC[C@H](NC(=O)c1cncs1)c1ncc(-c2ccc3cc(OC)ncc3c2)[nH]1`, the selectivity ratio in series [1] amounted to 14. Moreover, in series [2], the EC50 came to 100 nM. The IC50 in [3] is 390 nM; in series [4], 1370 nM.
As for `CNC(=O)CCCCC[C@H](NC(=O)c1cncs1)c1ncc(-c2cc3ccccc3[nH]c2=O)[nH]1`, the selectivity ratio in [1] was over 54. In series [2], the EC50 was found to be 500 nM. Also, the IC50 in [3] is over 2500 nM; in series [4], over 25000 nM.
For `CCC(=O)CCCCC[C@H](NC(=O)C12CCN(CC1)CC2)c1ncc(-c2ccc3ccccc3c2)[nH]1` the same measures were 2.5, 38 nM, 1.4 nM and 94 nM.
By clearance is commonly meant the rate of elimination divided by the concentration. Low readings indicate inefficient removal, high ones efficient removal. For the molecule `CNC(=O)CCCCC[C@H](NC(=O)C12CCN(CC1)CC2)c1ncc(-c2cc3ccccc3nc2OC)[nH]1`, the Drug uptake entry in series [6] is “Not Active”. The selectivity ratio in [1] came out at 4.7. Besides, the clearance in [7] is 10 mL/min/kg. Further, the EC50 in [2] worked out at 520 nM. Besides, the IC50 in series [3] was determined as 250 nM; in series [4] it was 2450 nM.
Regarding `CNC(=O)CCCCC[C@H](NC(=O)c1cncs1)c1ncc(-c2cccc3cccnc23)[nH]1`, the selectivity ratio in series [1] is over 3. Besides, the EC50 in [2] is 8280 nM. For the same molecule, the IC50 is over 2500 nM in series [3] and over 25000 nM in series [4].
In the same order, the values of `CNC(=O)CCCCC[C@H](NC(=O)c1cncs1)c1ncc(-c2ccc3ccccc3c2C)[nH]1` are over 1, 23700 nM, 23900 nM and over 25000 nM.
For `CNC(=O)CCCCC[C@H](NC(=O)c1cncs1)c1ncc(-c2ccc3[nH]cnc3c2)[nH]1` the same measures were over 2.1, 12000 nM, over 2500 nM and over 25000 nM.
Consider `CNC(=O)CCCCC[C@H](NC(=O)c1cncs1)c1ncc(-c2ccc3[nH]nnc3c2)[nH]1`, for which the selectivity ratio in series [1] is over 2.5. In addition, the EC50 in [2] is 10000 nM. The values for the IC50 in series [3] and in [4] were over 5000 nM and over 25000 nM, respectively.
Regarding `CNC(=O)CCCCC[C@H](NC(=O)C12CCN(CC1)CC2)c1ncc(-c2ccc3ccccc3c2)[nH]1`, the Drug uptake entry in series [6] is “Not Active”. For the same molecule, the selectivity ratio in [1] is 12. Moreover, the EC50 in [2] came out at 310 nM. Further, the figures for the IC50 in [3] and in [4] were 340 nM and 3770 nM, respectively. Also, in series [8], the clearance is 60 mL/min/kg.
In general, bioavailability refers to the share of a dose that reaches the circulation, judged against a reference dose that is usually intravenous. Consider `CNC(=O)CCCCC[C@H](NC(=O)c1cncs1)c1ncc(-c2cc3ccccc3nc2OC)[nH]1`, for which the bioavailability in [9] turned out to be 10%. In series [2], the concentration giving a half-maximal response (EC50) came to 570 nM. In addition, the IC50 in series [4] amounted to 890 nM.
As to `CNC(=O)CCCCC[C@H](NC(=O)c1cncs1)c1ncc(-c2ccc(-c3ccccc3)cc2)[nH]1`, the selectivity ratio in series [1] is over 3.3. Moreover, the EC50 in series [2] was 7570 nM. In addition, the results for the IC50 in series [3] and in series [4] were over 5000 nM and over 25000 nM, respectively.
For `CNC(=O)CCCCC[C@H](NC(=O)c1cncs1)c1ncc(-c2ccc3ccccc3c2)[nH]1` the same measures were 5.7, 300 nM, 320 nM and 1700 nM.
For `CNC(=O)CCCCC[C@H](NC(=O)c1cncs1)c1ncc(-c2ccc3ccnc(OC)c3c2)[nH]1` the same measures were 4.1, 4860 nM, 2620 nM and 20100 nM.
In the same order, the values of `CNC(=O)CCCCC[C@H](NC(=O)c1cncs1)c1ncc(-c2ccc3[nH]ncc3c2)[nH]1` are 12, 630 nM, 2120 nM and 7630 nM.
In turn, `CNC(=O)CCCCC[C@H](NC(=O)Cn1ccnn1)c1ncc(-c2cc3ccccc3nc2OC)[nH]1` gave a bioavailability in series [9] of 20%. Also, the selectivity ratio in [1] came to 3.8. Besides, the EC50 in [2] worked out at 1760 nM. Further, the values for the IC50 in series [3] and in series [4] were 1760 nM and 6650 nM, respectively.
With `CNC(=O)CCCCC[C@H](NC(=O)c1cncs1)c1ncc(-c2ccc(-c3cscn3)cc2)[nH]1`, the selectivity ratio in series [1] amounted to 14. Besides, the EC50 in [2] was 570 nM. The IC50 in [3] worked out at 2160 nM; in series [4], 8130 nM.
For `CNC(=O)CCCCC[C@H](NC(=O)c1cncs1)c1ncc(-c2ccc3[nH]ccc3c2)[nH]1` the same measures were 19, 330 nM, 1280 nM and 6330 nM.
With `CNC(=O)CCCCC[C@H](NC(=O)c1cncs1)c1ncc(-c2ccc3ccncc3c2)[nH]1`, in series [1], the selectivity ratio turned out to be 18. The EC50 in series [2] was 270 nM. Also, the half-maximal inhibitory concentration (IC50) in [3] turned out to be 600 nM; in series [4], 4750 nM.
